Data from ChEMBL document CHEMBL1149128, “Novel endoperoxide antimalarials: synthesis, heme binding, and antimalarial activity” (J Med Chem, 2004).

What was measured:
Homo sapiens [1] = organism: Homo sapiens; assay: Lysis of human erythrocytes at a concentration of 1 mM for 30 minutes at 37 degree C; format: functional
Summary of the method: (§1)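 Washed human erythrocytes (0.4 × 10⁸ cells) in phosphate-buffered saline with no protein in the medium; compound at 1 mM final; 30 min at 37 °C. Cells pelleted, then supernatant absorbance compared with freeze-thawed cells to give percent hemolysis.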

Plasmodium falciparum = assay: In vitro antimalarial activity against Plasmodium falciparum D10
Homo sapiens [2] = organism: Homo sapiens; assay: Compound was evaluated for the lysis of human erythrocytes at a concentration of 1 mM for 30 minutes at 37 degree C; format: functional; summary of the method: as §1

SMILES | Hemolysis (Homo sapiens [1]) [%] | IC50 (Plasmodium falciparum) [nM] | Hemolysis (Homo sapiens [2]) [%]
C[C@@H]1OO[C@H](CC(=O)OC23CC4CC(CC(C4)C2)C3)[C@@H]2O[C@@H]21 | 4 | 5000 | –
C[C@@H]1OO[C@H](CC(=O)OC23CC4CC(CC(C4)C2)C3)[C@H]2O[C@H]21 | 6 | 1300 | –
C1CCC([C@H]2OO[C@@H](C3CCCCC3)[C@H]3O[C@H]32)CC1 | 5 | 320 | –
CCCCCCC[C@H]1OO[C@@H](CCC)[C@H]2O[C@H]21 | 51 | > 10000 | –
C1=C[C@@H](C2CCCC2)OOC1 | 11 | > 10000 | –
C1CCC([C@H]2OO[C@@H](C3CCCC3)[C@@H]3O[C@@H]32)C1 | 8 | 500 | –
c1ccc([C@H]2OO[C@@H](C3CCCCC3)[C@@H]3O[C@@H]32)cc1 | 2 | > 10000 | –
CCCCCCC[C@@H]1C=C[C@H](CCC)OO1 | 62 | > 10000 | –
C1CCC([C@H]2OOC[C@@H]3O[C@@H]32)C1 | 1 | 1400 | –
C1CCC([C@H]2OOC[C@@H]3O[C@@H]32)CC1 | 2 | > 10000 | –
C1C2CC3CC1CC([C@H]1OOC[C@@H]4O[C@@H]41)(C2)C3 | 41 | 4000 | –
O=C(C1CCCCC1)[C@H]1O[C@H]1[C@@H](O)C1CCCCC1 | 8 | > 10000 | –
c1ccc([C@H]2OO[C@@H](c3ccccc3)[C@@H]3O[C@@H]32)cc1 | 5 | > 10000 | –
C1CCC(C[C@H]2OOC[C@@H]3O[C@@H]32)CC1 | 3 | > 10000 | –
C1=C[C@H](C2CCCC2)OO[C@@H]1C1CCCC1 | 52 | 600 | –
C1=C[C@@H](C2CCCCC2)OOC1 | 100 | 3200 | –
C1=C[C@H](C2CCCCC2)OO[C@@H]1C1CCCCC1 | 100 | 1200 | –
C1CCC([C@H]2OOC[C@H]3O[C@@H]23)C1 | 1 | 1400 | –
C[C@H]1C=C[C@@H](CCCO)OO1 | 0 | 2500 | –
C1CC([C@H]2OO[C@@H](C3CCC3)[C@@H]3O[C@@H]32)C1 | 1 | 2900 | –

SMILES | Hemolysis (Homo sapiens [1]) [%] | IC50 (Plasmodium falciparum) [nM] | Hemolysis (Homo sapiens [2]) [%]
CCCCCCC[C@H]1OO[C@@H](CCC)[C@@H]2O[C@@H]21 | 47 | > 10000 | –
C1=C[C@H](C2CCC2)OO[C@@H]1C1CCC1 | 32 | > 10000 | –
C1=C[C@@H](CC2CCCCC2)OOC1 | 100 | 9500 | –
C1CCC(C[C@H]2OOC[C@H]3O[C@@H]23)CC1 | 6 | 2000 | –
c1ccc(C2(c3ccccc3)OOCC3OC32)cc1 (stereo not given) | 1 | 5000 | –
C1CC([C@H]2OO[C@@H](C3CCC3)[C@H]3O[C@H]32)C1 | 1 | 1600 | –
C[C@]12COO[C@H](c3ccccc3)[C@H]1O2 | 2 | > 10000 | –
C[C@H]1C=C[C@@H](c2ccccc2)OO1 | 32 | > 10000 | –
C1=C[C@H](c2ccccc2)OO[C@@H]1c1ccccc1 | 4 | 6000 | –
C1=C[C@@H](C23C[C@H]4C[C@@H](C2)C[C@@H](C3)C4)OOC1 | 100 | 1300 | –
C[C@@H]1OO[C@H](c2ccccc2)[C@H]2O[C@H]21 | 2 | > 10000 | –
C1CCC([C@H]2OO[C@@H](C3CCCCC3)[C@@H]3O[C@@H]32)CC1 | 6 | 500 | –
C[C@H]1C=C[C@@H](CC(=O)OC23C[C@H]4C[C@@H](C2)C[C@@H](C3)C4)OO1 | 27 | 1000 | –
CCC[C@H]1C=C[C@@H](CCC)OO1 | 2 | > 10000 | –
C1=C[C@H](C2CCCCC2)OO[C@@H]1c1ccccc1 | 9 | 8100 | –
C1CCC([C@H]2OO[C@@H](C3CCCC3)[C@H]3O[C@H]32)C1 | 9 | 500 | –
O=C(c1ccccc1)[C@H]1O[C@H]1[C@@H](O)c1ccccc1 (stereo in doubt; 7j) | 2 | – | –
C[C@@H]1CC[C@H]2[C@@H](C)C(=O)O[C@@H]3O[C@@]4(C)CC[C@@H]1[C@]32OO4 [ARTEMISININ] | – | – | 4
CCN(CC)CCCC(C)Nc1ccnc2cc(Cl)ccc12 (stereo not given) [CHLOROQUINE] | 1 | – | –
